# According to ChEMBL document CHEMBL1121685, “Development of new mitomycin C and porfiromycin analogues” (J Med Chem, 1981):
# Key:
# Mus musculus [1] = test: Effect of compound on total white blood cell count in BDG1 male mice, after intraperitoneal administration at a dose of 1.27 mg/kg on day 7; type: functional
# How it was run: (§1)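 BDG₁ male mice received a single ip dose on day 0. The dose series topped out at the LD₅₀ level, or at twice the optimal dose for some agents. Total white blood cell count was taken on days 3, 5 and 7 and expressed as % change from untreated controls. Significance was set at p ≤ 0.05 or p ≤ 0.01.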
# Mus musculus [2] = test: Effect of compound on total white blood cell count in BDG1 male mice, after intraperitoneal administration at a dose of 1.27 mg/kg on day 3; type: functional; how it was run: as §1
# Mus musculus [3] = test: Effect of compound on total white blood cell count in BDG1 male mice, after intraperitoneal administration at a dose of 1.69 mg/kg on day 3; type: functional; how it was run: as §1
# Mus musculus [4] = test: Effect of compound on total white blood cell count in BDG1 male mice, after intraperitoneal administration at a dose of 1.69 mg/kg on day 7; type: functional; how it was run: as §1
# Mus musculus [5] = test: Effect of compound on total white blood cell count in BDG1 male mice, after intraperitoneal administration at a dose of 1.69 mg/kg on day 5; type: functional; how it was run: as §1
# Mus musculus [6] = species on record: Mus musculus; test: Degree of leukopenia produced by compound is assessed form Percent change in white cells on day 7; type: functional; how it was run: as §1
# Mus musculus [7] = species on record: Mus musculus; test: Half-wave potential produced by the compound at their optimal dose; type: functional; set-up: unit not given here
# Mus musculus [8] = test: Effect of compound on total white blood cell count in BDG1 male mice, after intraperitoneal administration at a dose of 1.27 mg/kg on day 5; type: functional; how it was run: as §1
# Mus musculus [9] = test: Effect of compound on total white blood cell count in BDG1 male mice, after intraperitoneal administration at a dose of 3 mg/kg on day 3; type: functional
# How it was run: (§2)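 Single ip dose given on day 0 to BDG1 male mice over a descending dose series. Total white blood cell count is expressed as % change from untreated control on days 3, 5 and 7. Significance is flagged at p ≤ 0.05 and p ≤ 0.01.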
# Mus musculus [10] = test: Effect of compound on total white blood cell count in BDG1 male mice, after intraperitoneal administration at a dose of 3 mg/kg on day 5; type: functional; how it was run: as §2
# Mus musculus [11] = test: Effect of compound on total white blood cell count in BDG1 male mice, after intraperitoneal administration at a dose of 3 mg/kg on day 7; type: functional; how it was run: as §2
# Mus musculus [12] = test: Effect of compound on total white blood cell count in BDG1 male mice, after intraperitoneal administration at a dose of 2.55 mg/kg on day 5; type: functional; how it was run: as §2
# Mus musculus [13] = test: Effect of compound on total white blood cell count in BDG1 male mice, after intraperitoneal administration at a dose of 2.55 mg/kg on day 7; type: functional; how it was run: as §2
# Mus musculus [14] = test: Effect of compound on total white blood cell count in BDG1 male mice, after intraperitoneal administration at a dose of 2.55 mg/kg on day 3; type: functional; how it was run: as §2
# Mus musculus [15] = test: Minimum effective dose that show activity against P-388 murine leukemia cells in CDF1 female mice, after intraperitoneal administration (optimal dose is 1.6 mg/kg); type: functional; details: P388, ip, read-out: MED
# Mus musculus [16] = test: Antitumor activity against P-388 murine leukemia cells in CDF1 female mice after intraperitoneal administration at the specified optimal dose of 1.6 mg/kg; type: functional
# [17] = Therapeutic ratio is expressed as ratio of optimal dose and minimum effective dose; type: ADME; details: mouse; read-out: TR
# How it was run: (§3)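 10⁶ P-388 ascites cells implanted ip in CDF₁ female mice. Six mice per dose, 10 saline-injected controls, and a concurrent mitomycin C reference group. %T/C = median survival time of treated/control × 100. MED is the lowest dose giving %T/C > 125. Therapeutic ratio = optimal dose/MED.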
# Mus musculus [18] = test: Effect of compound on total white blood cell count in BDG1 male mice, after intraperitoneal administration at a dose of 12.8 mg/kg on day 3 (highest dose was twice the optimal dose); type: functional; how it was run: as §1
# Mus musculus [19] = test: Effect of compound on total white blood cell count in BDG1 male mice, after intraperitoneal administration at a dose of 12.8 mg/kg on day 5 (highest dose was twice the optimal dose); type: functional; how it was run: as §1
# Mus musculus [20] = test: Effect of compound on total white blood cell count in BDG1 male mice, after intraperitoneal administration at a dose of 12.8 mg/kg on day 7 (highest dose was twice the optimal dose); type: functional
# Mus musculus [21] = test: Effect of compound on total white blood cell count in BDG1 male mice, after intraperitoneal administration at a dose of 6.4 mg/kg on day 5; type: functional
# How it was run: (§4)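 Single ip dose given on day 0 to BDG₁ male mice. Total white blood cell count measured on days 3, 5 and 7, expressed as % change from control. Highest dose was at the LD₅₀, or at twice the optimal dose where so footnoted. Significance reported at p ≤ 0.05 and p ≤ 0.01. D marks death of one or more mice.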
# Mus musculus [22] = test: Effect of compound on total white blood cell count in BDG1 male mice, after intraperitoneal administration at a dose of 6.4 mg/kg on day 3; type: functional; how it was run: as §4
# Mus musculus [23] = test: Effect of compound on total white blood cell count in BDG1 male mice, after intraperitoneal administration at a dose of 6.4 mg/kg on day 7; type: functional; how it was run: as §4
# Mus musculus [24] = test: Minimum effective dose that show activity against P-388 murine leukemia cells in CDF1 female mice, after intraperitoneal administration (optimal dose is 6.4 mg/kg); type: functional; details: P388, ip, read-out: MED; how it was run: as §3
# Mus musculus [25] = test: Antitumor activity against P-388 murine leukemia cells in CDF1 female mice after intraperitoneal administration at the specified optimal dose of 6.4 mg/kg; type: functional
compound,measurement,setting,value
COC12[C@@H]3N[C@@H]3CN1C1=C(C(=O)C(N3CC3)=C(C)C1=O)[C@@H]2COC(N)=O (stereo partly specified),Change,Mus musculus [1],3%
same,Change,Mus musculus [2],-16%
same,Change,Mus musculus [3],16%
same,Change,Mus musculus [4],-11%
same,Change,Mus musculus [5],9%
same,Change,Mus musculus [6],-11%
same,E1/2,Mus musculus [7],-0.31
same,Change,Mus musculus [8],27%
same,Change,Mus musculus [9],-12%
same,Change,Mus musculus [10],3%
same,Change,Mus musculus [11],13%
same,Change,Mus musculus [12],34%
same,Change,Mus musculus [13],18%
same,Change,Mus musculus [14],15%
same,minimal effective dose,Mus musculus [15],0.025 mg/kg
same,T/C,Mus musculus [16],266%
same,selectivity ratio,[17],64
C=CCNC1=C(C)C(=O)C2=C(C1=O)[C@H](COC(N)=O)C1(OC)[C@@H]3N[C@@H]3CN21 (stereo partly specified),Change,Mus musculus [18],-33%
same,Change,Mus musculus [19],-42%
same,Change,Mus musculus [20],6%
same,Change,Mus musculus [21],-37%
same,Change,Mus musculus [22],-35%
same,Change,Mus musculus [23],-0.6%
same,minimal effective dose,Mus musculus [24],3.2 mg/kg
same,T/C,Mus musculus [25],150%
same,selectivity ratio,[17],2
